Measurements published in ChEMBL document CHEMBL1275547, “KHM-1, a novel plasmid-mediated metallo-beta-lactamase from a Citrobacter freundii clinical isolate” (2008).
≈ marks a conversion by molar mass, not a printed value. Calls of active or inactive are those of the source. No cut-off for these calls is given here.

Columns and labels:
Escherichia coli [1] = experiment: Antibacterial activity against Escherichia coli JM109 by microdilution method; assay type: functional
Method in brief: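 Microdilution β-lactam susceptibility in E. coli JM109, the host strain for recombinant plasmids such as the pHSG396-based blaKHM-1 clone.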

Escherichia coli [2] = experiment: Antibacterial activity against Escherichia coli JM109 harboring recombinant pKHM-1 by microdilution method; assay type: functional
Escherichia coli [3] = experiment: Antibacterial activity against Escherichia coli K-12 W1895 transconjugant harboring pCF243 by microdilution method; assay type: functional
Citrobacter freundii [4] = experiment: Antibacterial activity against Citrobacter freundii KHM243 clinical isolate by microdilution method; assay type: functional
Escherichia coli [5] = experiment: Antibacterial activity against Escherichia coli K-12 W1895 by microdilution method; assay type: functional
Method in brief: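 Microdilution β-lactam MICs in E. coli K-12 W1895, the conjugation recipient. Transconjugants carrying the natural blaKHM-1 plasmid were selected on Penassay agar with rifampin (200 μg/ml) and moxalactam (16 μg/ml).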

Escherichia coli [6] = details: JM109
Escherichia coli [7] = experiment: Ratio of Kcat to Km for Escherichia coli JM109 harboring recombinant pKHM-1 Beta-lactamase KHM-1 assessed as compound hydrolysis by UV-visible spectrophotometry
Method in brief: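 KHM-1 was purified from E. coli JM109(pKHM-1) on HiTrap Q and Superdex 200 columns, with fractions tracked by 100 μM nitrocefin hydrolysis. Protein was measured by BCA. Hydrolysis was followed spectrophotometrically in 50 mM phosphate pH 7.0 at 25°C under initial-rate conditions. Km and kcat came from Lineweaver-Burk plots as means of three independent experiments, and kcat/Km was calculated from them.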

Escherichia coli [8] = details: JM109; remark: listed apart in the source
Escherichia coli [9] = experiment: Antibacterial activity against Escherichia coli K-12 W1895 by microdilution method in presence of Sulbactam; assay type: functional
Method in brief: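 β-Lactam susceptibility was measured by microdilution. Ampicillin was tested combined with sulbactam at a fixed 2:1 ampicillin:sulbactam ratio. The E. coli K-12 W1895 strain served as the recipient strain in the conjugation experiments.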

Escherichia coli [10] = experiment: Antibacterial activity against Escherichia coli JM109 by microdilution method in presence of Sulbactam; assay type: functional
Method in brief: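 Microdilution β-lactam susceptibility in E. coli JM109, the host for recombinant plasmids including the pHSG396 construct carrying blaKHM-1. Sulbactam was paired with ampicillin at a fixed 2:1 ampicillin-to-sulbactam ratio.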

Escherichia coli [11] = experiment: Antibacterial activity against Escherichia coli JM109 harboring recombinant pKHM-1 by microdilution method in presence of Sulbactam; assay type: functional
Method in brief: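 Broth microdilution MIC of ampicillin-sulbactam, combined at a 2:1 ampicillin:sulbactam ratio. The host is E. coli JM109 carrying pKHM-1, a recombinant pHSG396 clone of an EcoRI fragment of pCF243 bearing blaKHM-1, selected on agar with moxalactam (1 μg/ml).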

Escherichia coli [12] = experiment: Antibacterial activity against Escherichia coli K-12 W1895 transconjugant harboring pCF243 by microdilution method in presence of Sulbactam; assay type: functional
Method in brief: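 Broth microdilution MIC of ampicillin-sulbactam, combined at a 2:1 ampicillin:sulbactam ratio. The host is an E. coli K-12 W1895 transconjugant carrying the natural blaKHM-1 plasmid pCF243 from C. freundii KHM243, selected on Penassay broth agar with rifampin (200 μg/ml) and moxalactam.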

Citrobacter freundii [13] = experiment: Antibacterial activity against Citrobacter freundii KHM243 clinical isolate by microdilution method in presence of Sulbactam; assay type: functional
Method in brief: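 Broth microdilution susceptibility of C. freundii KHM243, a urinary isolate from a catheter-associated UTI patient (1997). Ampicillin was tested with sulbactam at a fixed ampicillin:sulbactam ratio of 2:1.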

Escherichia coli [14] = experiment: Antibacterial activity against Escherichia coli K-12 W1895 by microdilution method in presence of clavulanic acid; assay type: functional
Method in brief: (§1)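 Broth microdilution MICs of β-lactams. Clavulanic acid was tested combined with ticarcillin at a fixed 15:1 ticarcillin:clavulanic acid ratio.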

Citrobacter freundii [15] = experiment: Antibacterial activity against Citrobacter freundii KHM243 clinical isolate by microdilution method in presence of clavulanic acid; assay type: functional
Method in brief: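 Broth microdilution MICs of β-lactams against the C. freundii KHM243 urinary isolate. Clavulanic acid was combined with ticarcillin at a fixed 15:1 ticarcillin-to-clavulanate ratio.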

Escherichia coli [16] = experiment: Antibacterial activity against Escherichia coli JM109 by microdilution method in presence of clavulanic acid; assay type: functional
Method in brief: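 Broth microdilution susceptibility of E. coli JM109, the host strain for pHSG396-based recombinant plasmids. Ticarcillin was tested with clavulanic acid at a fixed ticarcillin:clavulanic acid ratio of 15:1.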

Escherichia coli [17] = experiment: Antibacterial activity against Escherichia coli JM109 harboring recombinant pKHM-1 by microdilution method in presence of clavulanic acid; assay type: functional; method in brief: as §1
Escherichia coli [18] = experiment: Antibacterial activity against Escherichia coli K-12 W1895 transconjugant harboring pCF243 by microdilution method in presence of clavulanic acid; assay type: functional; method in brief: as §1

Row | SMILES | MIC (Escherichia coli [1]) [µg/mL] | MIC (Escherichia coli [2]) [µg/mL] | MIC (Escherichia coli [3]) [µg/mL] | MIC (Citrobacter freundii [4]) [µg/mL] | MIC (Escherichia coli [5]) [µg/mL] | Km (Escherichia coli [6]) [µM] | kcat (Escherichia coli [6]) [s⁻¹] | kcat/Km (Escherichia coli [7]) | other results
1 | CO/N=C(\C(=O)N[C@@H]1C(=O)N2C(C(=O)O)=C(COC(C)=O)CS[C@H]12)c1csc(N)n1 [CEFOTAXIME] | 0.004 (≈ 0.00878 µM) | 128 | > 512 | 64 (≈ 141 µM) | 0.008 (≈ 0.0176 µM) | 13 | 2180 |  | 
2 | O=C(Cc1cccs1)N[C@@H]1C(=O)N2C(C(=O)[O-])=C(C[n+]3ccccc3)CS[C@H]12 [CEPHALORIDINE] | 1 (≈ 2.41 µM) | 64 | 128 (≈ 308 µM) | 512 (≈ 1230 µM) | 2 (≈ 4.81 µM) | 4.4 | 686 | 1.6 ×10⁸ /M/s | 
3 | NC(=O)OC[C@@H]1[C@H](NC(=O)/C(=N\OCC(=O)O)c2csc(N)n2)C(=O)N1S(=O)(=O)O [CARUMONAM] | 0.031 (≈ 0.0665 µM) | 0.063 | 0.125 (≈ 0.268 µM) | 0.25 (≈ 0.536 µM) | 0.031 (≈ 0.0665 µM) |  |  |  | 
4 | CO/N=C(\C(=O)N[C@@H]1C(=O)N2C(C(=O)O)=C(COC(N)=O)CS[C@H]12)c1ccco1 [CEFUROXIME] | 8 (≈ 18.9 µM) | > 512 | > 512 | > 512 | 2 (≈ 4.71 µM) |  |  |  | 
5 | C[C@@H](O)[C@H]1C(=O)N2C(C(=O)O)=C(S[C@@H]3CN[C@H](C(=O)N(C)C)C3)[C@H](C)[C@H]12 [MEROPENEM] | 0.004 (≈ 0.0104 µM) | 4 | 4 (≈ 10.4 µM) | 4 (≈ 10.4 µM) | 0.004 (≈ 0.0104 µM) | 12 | 0.4 | 3.3 ×10⁴ /M/s | 
6 | C[C@H]1[C@H](NC(=O)/C(=N\OC(C)(C)C(=O)O)c2csc(N)n2)C(=O)N1S(=O)(=O)O [AZTREONAM] |  | 0.063 | 0.063 (≈ 0.145 µM) |  | 0.031 (≈ 0.0712 µM) |  |  |  | Km (Escherichia coli [8]): inactive; kcat (Escherichia coli [8]): inactive
7 | CC1(C)S[C@@H]2[C@H](NC(=O)[C@H](N)c3ccccc3)C(=O)N2[C@H]1C(=O)O [AMPICILLIN] | 1 (≈ 2.86 µM) | 16 | 64 (≈ 183 µM) | 256 (≈ 733 µM) | 8 (≈ 22.9 µM) | 978 | 19 | 1.9 ×10⁴ /M/s | MIC (Escherichia coli [9]): 1 µg/mL; MIC (Escherichia coli [10]): 0.5 µg/mL; MIC (Escherichia coli [11]): 16 µg/mL; MIC (Escherichia coli [12]): 64 µg/mL; MIC (Citrobacter freundii [13]): 64 µg/mL
8 | CC(C)(O/N=C(\C(=O)N[C@@H]1C(=O)N2C(C(=O)[O-])=C(C[n+]3ccccc3)CS[C@H]12)c1csc(N)n1)C(=O)O [CEFTAZIDIME] | 0.063 (≈ 0.115 µM) | > 512 | > 512 | > 512 | 0.125 (≈ 0.229 µM) | 8 | 118 | 1.5 ×10⁷ /M/s | 
9 | CO[C@@]1(NC(=O)C(C(=O)O)c2ccc(O)cc2)C(=O)N2C(C(=O)O)=C(CSc3nnnn3C)CO[C@@H]21 (stereo partly specified) [MOXALACTAM] | 0.031 (≈ 0.0596 µM) | > 512 | > 512 | 256 (≈ 492 µM) | 0.063 (≈ 0.121 µM) | 71 | 2790 | 3.9 ×10⁷ /M/s | 
10 | CO[C@@]1(NC(=O)CSC(F)F)C(=O)N2C(C(=O)O)=C(CSc3nnnn3CCO)CO[C@@H]21 [FLOMOXEF] | 0.031 (≈ 0.0624 µM) | 128 | 256 (≈ 516 µM) | 64 (≈ 129 µM) | 0.031 (≈ 0.0624 µM) |  |  |  | 
11 | CC1(C)S[C@@H]2[C@H](NC(=O)Cc3ccccc3)C(=O)N2[C@H]1C(=O)O |  |  |  |  |  | 1340 | 23 | 1.7 ×10⁴ /M/s | 
12 | CO[C@@]1(NC(=O)C2SC(=C(C(N)=O)C(=O)O)S2)C(=O)N2C(C(=O)O)=C(CSc3nnnn3C)CS[C@@H]21 (stereo partly specified) [CEFOTETAN] | 0.031 (≈ 0.0539 µM) | > 512 | 512 (≈ 889 µM) | 128 (≈ 222 µM) | 0.125 (≈ 0.217 µM) |  |  |  | 
13 | C[C@@H](O)[C@H]1C(=O)N2C(C(=O)O)=C(SCCNC=N)C[C@H]12 [IMIPENEM ANHYDROUS] |  |  | 4 (≈ 13.4 µM) | 2 (≈ 6.68 µM) | 0.063 (≈ 0.21 µM) |  |  | 5.6 ×10⁴ /M/s | 
14 | CO[C@@]1(NC(=O)Cc2cccs2)C(=O)N2C(C(=O)O)=C(COC(N)=O)CS[C@@H]21 [CEFOXITIN] | 8 (≈ 18.7 µM) | > 512 | > 512 | 512 (≈ 1200 µM) | 8 (≈ 18.7 µM) | 81 | 1180 | 1.4 ×10⁷ /M/s | 
15 | CCN1CCN(C(=O)N[C@@H](C(=O)N[C@]2(OC)C(=O)N3C(C(=O)O)=C(CSc4nnnn4C)CS[C@@H]32)[C@H](C)O)C(=O)C1=O [CEFBUPERAZONE] | 0.031 (≈ 0.0494 µM) | 512 | 256 (≈ 408 µM) | 128 (≈ 204 µM) | 0.063 (≈ 0.1 µM) |  |  |  | 
16 | CCN1CCN(C(=O)N[C@@H](C(=O)N[C@@H]2C(=O)N3[C@@H]2SC(C)(C)[C@@H]3C(=O)O)c2ccccc2)C(=O)C1=O [PIPERACILLIN] | 0.25 (≈ 0.483 µM) | 4 | 16 (≈ 30.9 µM) | 4 (≈ 7.73 µM) | 2 (≈ 3.86 µM) |  |  |  | 
17 | CO/N=C(\C(=O)N[C@@H]1C(=O)N2C(C(=O)[O-])=C(C[N+]3(C)CCCC3)CS[C@H]12)c1csc(N)n1 | 0.004 (≈ 0.00832 µM) | 64 | > 512 |  | 0.002 (≈ 0.00416 µM) |  |  |  | 
18 | CC1(C)S[C@@H]2[C@H](NC(=O)[C@H](C(=O)O)c3ccsc3)C(=O)N2[C@H]1C(=O)O [TICARCILLIN] | 2 (≈ 5.2 µM) | 512 | > 512 | > 512 | 2 (≈ 5.2 µM) |  |  |  | MIC (Escherichia coli [14]): 4 µg/mL; MIC (Citrobacter freundii [15]): 512 µg/mL; MIC (Escherichia coli [16]): 2 µg/mL; MIC (Escherichia coli [17]): 512 µg/mL; MIC (Escherichia coli [18]): > 512 µg/mL
19 | CO/N=C(\C(=O)N[C@@H]1C(=O)N2C(C(=O)[O-])=C(C[n+]3ccn4ncccc43)CS[C@H]12)c1nsc(N)n1 [CEFOZOPRAN] | 0.008 (≈ 0.0155 µM) | 64 | 256 (≈ 497 µM) | 16 (≈ 31 µM) | 0.016 (≈ 0.031 µM) |  |  |  | 
20 | CO[C@@]1(NC(=O)CSCC#N)C(=O)N2C(C(=O)O)=C(CSc3nnnn3C)CS[C@@H]21 [CEFMETAZOLE] | 0.25 (≈ 0.53 µM) | > 512 | 512 (≈ 1090 µM) | 512 (≈ 1090 µM) | 0.5 (≈ 1.06 µM) |  |  |  | 
21 | CO[C@@]1(NC(=O)CSC[C@@H](N)C(=O)O)C(=O)N2C(C(=O)O)=C(CSc3nnnn3C)CS[C@@H]21 [CEFMINOX] | 0.25 (≈ 0.481 µM) | 512 | > 512 | 512 (≈ 985 µM) | 0.125 (≈ 0.241 µM) |  |  |  | 
